Results published in ChEMBL document CHEMBL4699398, “The synthesis and biological evaluation of sanguinarine derivatives as anti-non-small cell lung cancer agents” (RSC Med Chem, 2020).
Active and inactive are the calls of the source. The rule behind the calls is not given here.

Legend:
NCI-H1975 [1] = test: Induction of cell cycle arrest in human H1975 cells assessed as accumulation in G2/M phase at 0.3 uM incubated for 24 hrs by […] propidium iodide staining based flow cytometry (reference value: 21.00 %); type: functional
A549 [2] = test: Induction of apoptosis in human A549 cells assessed as viable cells at 3 uM after 48 hrs by Annexin V-FITC/7-AAD staining based flow cytometric method (reference value: 93.10 %); type: functional; conditions: read-out: Activity
A549 [3] = test: Induction of apoptosis in human A549 cells assessed as early apoptotic cells at 1 uM after 48 hrs by Annexin V-FITC/7-AAD staining based flow cytometric method (reference value: 3.26 %); type: functional
NCI-H1975 [4] = test: Induction of apoptosis in human H1975 cells assessed as late apoptotic cells at 1 uM after 48 hrs by Annexin V-FITC/7-AAD staining based flow cytometric method (reference value: 4.63 %); type: functional
NCI-H1975 [5] = test: Induction of cell cycle arrest in human H1975 cells assessed as accumulation in G2/M phase at 3 uM incubated for 24 hrs by […] propidium iodide staining based flow cytometry (reference value: 21.00 %); type: functional
A549 [6] = test: Induction of apoptosis in human A549 cells assessed as necrotic cells at 0.3 uM after 48 hrs by Annexin V-FITC/7-AAD staining based flow cytometric method (reference value: 0.70 %); type: functional
A549 [7] = test: Induction of cell cycle arrest in human A549 cells assessed as accumulation in G0/G1 phase at 3 uM incubated for 24 hrs by […] propidium iodide staining based flow cytometry (reference value: 63.11 %); type: functional
NCI-H1975 [8] = test: Induction of apoptosis in human H1975 cells assessed as viable cells at 3 uM after 48 hrs by Annexin V-FITC/7-AAD staining based flow cytometric method (reference value: 88.02 %); type: functional; conditions: read-out: Activity
NCI-H1975 [9] = test: Induction of apoptosis in human H1975 cells assessed as increase in cleaved caspase-9 level at 0.1 to 3 uM incubated for 24 hrs by Western blot analysis; type: functional, cell-based; conditions: dose microM 0.1-3, time 24.0 hrs
Outline: (§1)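 After treatment, cells harvested and lysed in RIPA buffer; equal protein loaded on 12% SDS-PAGE and transferred to PVDF; blocked in 5% milk 2 h at room temperature; primary antibodies (AKT, p-AKT, cleaved caspase-3, cleaved caspase-9, PARP; GAPDH loading control) overnight at 4 °C; HRP secondaries 2 h at room temperature; chemiluminescent detection.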

NCI-H1975 [10] = test: Induction of apoptosis in human H1975 cells assessed as necrotic cells at 1 uM after 48 hrs by Annexin V-FITC/7-AAD staining based flow cytometric method (reference value: 0.85 %); type: functional
NCI-H1975 [11] = test: Induction of cell cycle arrest in human H1975 cells assessed as accumulation in G2/M phase at 1 uM incubated for 24 hrs by […] propidium iodide staining based flow cytometry (reference value: 21.00 %); type: functional
A549 [12] = test: Induction of cell cycle arrest in human A549 cells assessed as accumulation in S phase at 3 uM incubated for 24 hrs by […] propidium iodide staining based flow cytometry (reference value: 14.16 %); type: functional
A549 [13] = test: Induction of apoptosis in human A549 cells assessed as increase in cleaved PARP level at 0.1 to 3 uM after 24 hrs by Western blot analysis; type: functional, cell-based; conditions: dose microM 0.1-3, time 24.0 hrs; outline: as §1
A549 [14] = test: Induction of apoptosis in human A549 cells assessed as increase in ROS production incubated for 20 mins by DCFH-DA staining based flow cytometry analysis; type: functional, cell-based; conditions: dose microM 0.3-3, time 20.0 min
Outline: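 At 20 min after compound treatment, cells washed in PBS and loaded with 10 μM DCFH-DA in phenol red-free DMEM for 30 min at 37 °C in the dark; washed three times with PBS; DCF fluorescence of ROS-positive cells measured by flow cytometry with excitation at 488 nm.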

A549 [15] = test: Induction of apoptosis in human A549 cells assessed as viable cells at 1 uM after 48 hrs by Annexin V-FITC/7-AAD staining based flow cytometric method (reference value: 93.10 %); type: functional; conditions: read-out: Activity
NCI-H1975 [16] = test: Induction of apoptosis in human H1975 cells assessed as viable cells at 1 uM after 48 hrs by Annexin V-FITC/7-AAD staining based flow cytometric method (reference value: 88.02 %); type: functional; conditions: read-out: Activity
A549 [17] = test: Induction of cell cycle arrest in human A549 cells assessed as accumulation in S phase at 0.3 uM incubated for 24 hrs by […] propidium iodide staining based flow cytometry (reference value: 14.16 %); type: functional
NCI-H1975 [18] = test: Induction of apoptosis in human H1975 cells assessed as early apoptotic cells at 1 uM after 48 hrs by Annexin-V-FITC/7-AAD staining based flow cytometric method (reference value: 6.50 %); type: functional
NCI-H1975 [19] = test: Induction of cell cycle arrest in human H1975 cells assessed as accumulation in S phase at 1 uM incubated for 24 hrs by […] propidium iodide staining based flow cytometry (reference value: 14.13 %); type: functional
NCI-H1975 [20] = test: Induction of apoptosis in human H1975 cells assessed as necrotic cells at 3 uM after 48 hrs by Annexin V-FITC/7-AAD staining based flow cytometric method (reference value: 0.85 %); type: functional
NCI-H1975 [21] = test: Induction of apoptosis in human H1975 cells assessed as increase in cleaved caspase-3 level at 0.1 to 3 uM incubated for 24 hrs by Western blot analysis; type: functional, cell-based; conditions: dose microM 0.1-3, time 24.0 hrs; outline: as §1
NCI-H1975 [22] = test: Induction of cell cycle arrest in human H1975 cells assessed as accumulation in S phase at 3 uM incubated for 24 hrs by […] propidium iodide staining based flow cytometry (reference value: 14.13 %); type: functional
A549 [23] = test: Induction of apoptosis in human A549 cells assessed as early apoptotic cells at 3 uM after 48 hrs by Annexin V-FITC/7-AAD staining based flow cytometric method (reference value: 3.26 %); type: functional
NCI-H1975 [24] = test: Induction of cell cycle arrest in human H1975 cells assessed as accumulation in G0/G1 phase at 1 uM incubated for 24 hrs by […] propidium iodide staining based flow cytometry (reference value: 62.86 %); type: functional
A549 [25] = test: Induction of cell cycle arrest in human A549 cells assessed as accumulation in G2/M phase at 3 uM incubated for 24 hrs by […] propidium iodide staining based flow cytometry (reference value: 22.46 %); type: functional
NCI-H1975 [26] = test: Induction of apoptosis in human H1975 cells assessed as late apoptotic cells at 0.3 uM after 48 hrs by Annexin V-FITC/7-AAD staining based flow cytometric method (reference value: 4.63 %); type: functional

Compound: CN1c2c(ccc3cc4c(cc23)OCO4)-c2ccc3c(c2C1N1CCOCC1)OCO3 (stereo unspecified)
- Activity (NCI-H1975 [1]): 23.51%
- viability at 3 µM (A549 [2]): 0.71%
- Activity (A549 [3]): 8.03%
- Activity (NCI-H1975 [4]): 19.17%
- Activity (NCI-H1975 [5]): 13.21%
- Activity (A549 [6]): 8.73%
- Activity (A549 [7]): 71.21%
- viability at 3 µM (NCI-H1975 [8]): 1.8%
- Activity (NCI-H1975 [9]): Active
- Activity (NCI-H1975 [10]): 2.8%
- Activity (NCI-H1975 [11]): 19.67%
- Activity (A549 [12]): 15.07%
- Activity (A549 [13]): Active
- Activity (A549 [14]): Dose-dependent effect
- viability at 1 µM (A549 [15]): 78.3%
- viability at 1 µM (NCI-H1975 [16]): 67.4%
- Activity (A549 [17]): 14.84%
- Activity (NCI-H1975 [18]): 10.59%
- Activity (NCI-H1975 [19]): 12.43%
- Activity (NCI-H1975 [20]): 4.59%
- Activity (NCI-H1975 [21]): Active
- Activity (NCI-H1975 [22]): 8.75%
- Activity (A549 [23]): 3.91%
- Activity (NCI-H1975 [24]): 67.32%
- Activity (A549 [25]): 13.56%
- Activity (NCI-H1975 [26]): 5.55%
